Assay results taken from ChEMBL document CHEMBL1148494, “Comparison between 5,10,15,20-tetraaryl- and 5,15-diarylporphyrins as photosensitizers: synthesis, photodynamic activity, and quantitative structure-activity relationship modeling” (J Med Chem, 2006).
“And” between values parts separate entries of the source, which are not always exact repeats. Equal values may be shown once.

system: HCT-116; assay: Cytotoxicity against human HCT116 cell line; assay type: functional, cell-based
In short: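 HCT116 cells kept in DMEM, seeded at 5 × 10⁴ cells/mL, grown 48 h, then exposed to a range of PS concentrations for 24 h. PS medium swapped for PBS; visible light from a tungsten-halogen lamp for 2 h (22 mW/cm², 158.4 J/cm²). Then 24 h at 37 °C in drug-free medium. MTT 0.4 mg/mL final for 3 h; formazan in DMSO read at 570 nm. IC50 by nonlinear regression, mean of three replicates ± SE.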

Question: How did the IC50 turn out when `C1=Cc2cc3ccc([nH]3)c(-c3ccccc3)c3ccc(cc4nc(cc1n2)C=C4)[nH]3` was run?
Answer: The IC50 was 0.00123 µg/mL and 3.2 nM.

Question: How did the IC50 turn out when `C1=Cc2nc1cc1ccc([nH]1)c(-c1ccccc1)c1nc(cc3ccc([nH]3)c2-c2ccccc2)C=C1` was run?
Answer: Its IC50 is 0.00263 µg/mL and 5.66 nM.

Question: `COc1cc(-c2c3nc(cc4ccc(cc5nc(cc6ccc2[nH]6)C=C5)[nH]4)C=C3)cc(OC)c1OC` was tested. Which IC50 did it give?
Answer: The IC50 was 0.00229 µg/mL and 4.8 nM.

Question: `Oc1ccc(-c2c3nc(cc4ccc([nH]4)c(-c4ccccc4)c4nc(cc5ccc2[nH]5)C=C4)C=C3)cc1` was tested. Which IC50 did it give?
Answer: The IC50 was 0.00335 µg/mL and 7.01 nM.

Question: With `COc1ccc(-c2c3nc(cc4ccc([nH]4)c(-c4ccc(OC)cc4)c4nc(cc5ccc2[nH]5)C=C4)C=C3)cc1` as the compound, how does the IC50 read?
Answer: Its IC50 is 0.0274 µg/mL and 52.5 nM.

Question: Which IC50 does the source give for `C1=Cc2nc1cc1ccc([nH]1)c(-c1ccccc1)c1ccc(cc3nc(c2-c2ccccc2)CC3)[nH]1` here?
Answer: The IC50 was 0.00151 µg/mL and 3.26 nM.

Question: With `COc1cc(-c2c3nc(cc4ccc([nH]4)c(-c4cc(OC)c(OC)c(OC)c4)c4ccc(cc5nc2C=C5)[nH]4)C=C3)cc(OC)c1OC` as the compound, how does the IC50 read?
Answer: The IC50 was 0.00632 µg/mL and 9.84 nM.

Question: For `Oc1cccc(-c2c3nc(cc4ccc([nH]4)c(-c4cccc(O)c4)c4nc(cc5ccc2[nH]5)C=C4)C=C3)c1`, which IC50 is on record?
Answer: Its IC50 is 0.00351 µg/mL and 7.09 nM.

Question: `Oc1cc(-c2c3nc(c(-c4ccccc4)c4ccc([nH]4)c(-c4ccccc4)c4nc(c(-c5ccccc5)c5ccc2[nH]5)C=C4)C=C3)cc(O)c1O` was tested. Which IC50 did it give?
Answer: The IC50 was 0.0353 µg/mL and 53.3 nM.

Question: `Oc1cccc(-c2c3nc(cc4ccc([nH]4)c(-c4ccccc4)c4nc(cc5ccc2[nH]5)C=C4)C=C3)c1` was tested. Which IC50 did it give?
Answer: The IC50 was 0.00051 µg/mL and 1.06 nM.

Question: `COc1cccc(-c2c3nc(cc4ccc([nH]4)c(-c4ccccc4)c4nc(cc5ccc2[nH]5)C=C4)C=C3)c1` was tested. Which IC50 did it give?
Answer: The IC50 was 0.00293 µg/mL and 5.94 nM.

Question: `COc1ccc(-c2c3nc(c(-c4ccccc4)c4ccc([nH]4)c(-c4ccccc4)c4nc(c(-c5ccccc5)c5ccc2[nH]5)C=C4)C=C3)cc1` was tested. Which IC50 did it give?
Answer: Its IC50 is 0.894 µg/mL and 1.39 µM.

Question: With `Oc1cc(-c2c3nc(cc4ccc([nH]4)c(-c4ccccc4)c4nc(cc5ccc2[nH]5)C=C4)C=C3)cc(O)c1O` as the compound, how does the IC50 read?
Answer: The IC50 was 0.00497 µg/mL and 9.75 nM.

Question: With `COc1ccc(-c2c3nc(cc4ccc(cc5nc(cc6ccc2[nH]6)C=C5)[nH]4)C=C3)cc1` as the compound, how does the IC50 read?
Answer: Its IC50 is 0.00077 µg/mL and 1.85 nM.

Question: How did the IC50 turn out when `Oc1cccc(-c2c3nc(c(-c4ccccc4)c4ccc([nH]4)c(-c4ccccc4)c4nc(c(-c5ccccc5)c5ccc2[nH]5)C=C4)C=C3)c1` was run?
Answer: The IC50 was 0.217 µg/mL and 344 nM.

Question: `Oc1ccc(-c2c3nc(c(-c4ccccc4)c4ccc([nH]4)c(-c4ccccc4)c4nc(c(-c5ccccc5)c5ccc2[nH]5)C=C4)C=C3)cc1` was tested. Which IC50 did it give?
Answer: The IC50 was 0.145 µg/mL and 230 nM.

Question: Which IC50 does the source give for `COc1cccc(-c2c3nc(cc4ccc([nH]4)c(-c4cc(OC)c(OC)c(OC)c4)c4nc(cc5ccc2[nH]5)C=C4)C=C3)c1` here?
Answer: The IC50 was 0.00921 µg/mL and 15.8 nM.

Question: `COc1cccc(-c2c3nc(cc4ccc([nH]4)c(-c4cccc(OC)c4)c4nc(cc5ccc2[nH]5)C=C4)C=C3)c1` was tested. Which IC50 did it give?
Answer: Its IC50 is 0.0129 µg/mL and 24.7 nM.

Question: Which IC50 does the source give for `COc1cc(-c2c3nc(c(-c4ccccc4)c4ccc([nH]4)c(-c4ccccc4)c4nc(c(-c5ccccc5)c5ccc2[nH]5)C=C4)C=C3)cc(OC)c1OC` here?
Answer: Its IC50 is 0.709 µg/mL and 1.01 µM.

Question: For `COc1ccc(-c2c3nc(cc4ccc([nH]4)c(-c4ccccc4)c4nc(cc5ccc2[nH]5)C=C4)C=C3)cc1`, which IC50 is on record?
Answer: Its IC50 is 0.00606 µg/mL and 12.3 nM.

Question: With `COc1cc(-c2c3nc(cc4ccc([nH]4)c(-c4ccccc4)c4nc(cc5ccc2[nH]5)C=C4)C=C3)cc(OC)c1OC` as the compound, how does the IC50 read?
Answer: Its IC50 is 0.00428 µg/mL and 7.75 nM.

Question: Which IC50 does the source give for `COc1ccc(-c2c3nc(cc4ccc([nH]4)c(-c4cc(OC)c(OC)c(OC)c4)c4nc(cc5ccc2[nH]5)C=C4)C=C3)cc1` here?
Answer: The IC50 was 0.00903 µg/mL and 15.5 nM.

Question: How did the IC50 turn out when `COc1cccc(-c2c3nc(c(-c4ccccc4)c4ccc([nH]4)c(-c4ccccc4)c4nc(c(-c5ccccc5)c5ccc2[nH]5)C=C4)C=C3)c1` was run?
Answer: The IC50 was 0.0998 µg/mL and 155 nM.

Question: With `COc1ccc(-c2c3nc(c(-c4ccc(OC)cc4)c4ccc([nH]4)c(-c4cc(OC)c(OC)c(OC)c4)c4nc(c(-c5ccc(OC)cc5)c5ccc2[nH]5)C=C4)C=C3)cc1` as the compound, how does the IC50 read?
Answer: Its IC50 is > 1.5 µg/mL and > 1.89 µM.

Question: `Oc1cccc(-c2c3nc(c(-c4cccc(O)c4)c4ccc([nH]4)c(-c4cccc(O)c4)c4nc(c(-c5cccc(O)c5)c5ccc2[nH]5)CC4)C=C3)c1` [TEMOPORFIN] was tested. Which IC50 did it give?
Answer: The IC50 was 0.00517 µg/mL and 7.6 nM.
